# Mdm2-MdmX inh: disrupts the human Mdm2-MdmX interaction | O15151+Q00987 | SaOS-2 split-luciferase Mdm2/MdmX complementation, luminescence | inhibition, % at 8 µM | hit rate 3% among 330,000;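 active means inhibition of at least 50% at 8 µM in the primary screen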
# CSC inhib: blocks cancer stem cells | cancer stem cell-like cells viability, luminescence | inhibition, % at 7.5 µM | hit rate 1.1% among 300,000 | AID 2717; in the data active means inhibition above about 75%; tested in HMLE shEcad cells
# T cruzi repl: blocks replication of Trypanosoma cruzi; T. cruzi beta-gal in NIH3T3, luminescence, 90 h; inhibition, % (no concentration beside the values); hit rate 1.4% among 300,000; AID 1885;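 active means mean inhibition across valid replicates above about 55%, limit read from the data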;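 further: signal also drops with host cell toxicity which is not excluded here; 0% = plate median of DMSO wells and 100% = zero luminescence signal; higher percent means less beta-gal luminescence so fewer parasites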
#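 System: Mouse NIH/3T3 fibroblasts infected with β-gal-expressing T. cruzi Tulahuen C4 | Quantity: NIH/3T3 cells, 5,000 per well | Reagent: 5000 reporter trypomastigotes per well | Dosing: Compound pinned at 50 nL/well, DMSO | Schedule: 3 h host attachment, then at least 90 h co-culture | Detection: GalScreen luminescence, 60 min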
# Beta apoptosis: blocks beta cell apoptosis | INS-1E cytokine-induced death, ATP luminescence, 48 h; percent of positive-control rescue, neutral wells zero | protection from apoptosis, % (concentration not given with the values) | hit rate 0.8% among 300,000 | AID 435005;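 active means Every replicate reaches about 75%, or at least half do and their mean reaches it too, limit read from the data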;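 further: 0% = cytokine-treated negative control wells and 100% = positive control rescue; higher means more ATP so stronger rescue from cytokine killing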
# Calb FLC: affects C. albicans growth with fluconazole | C. albicans CaCi-2 (fluconazole-resistant clinical isolate) + fluconazole, Alamar Blue growth, 48 h | growth inhibition, % (no concentration beside the values) | hit rate 0.57% among 300,000 | AID 1979;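 active means growth inhibition above about 58% in most replicates, limit read from the data, passing the limit was not always enough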;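 further: all wells also contain fluconazole at 8 µg/ml as a sub-toxic cotreatment; 0% = median of DMSO wells and 100% = median of geldanamycin control wells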
# NLRP3 yeast inh: blocks the NALP3 inflammasome reconstituted in yeast; Yeast reconstituted NLRP3/ASC/caspase-1, beta-gal luminescence, 24 h; inhibition, % at 10 µM; hit rate 0.39% among 330,000;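 active means inhibition of 50% or more; inactive means inhibition below 50%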;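 further: plate controls were induced DMSO wells for no effect and uninduced yeast grown without galactose for full effect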
# Numbers without * were called inactive; ? = inconclusive; . = not tested or not shown. Shown are actives, neighbours in structure and some others; about 5.3% of the full set was active somewhere.
SMILES,Mdm2-MdmX inh,CSC inhib,T cruzi repl,Beta apoptosis,Calb FLC,NLRP3 yeast inh
Cn1c(C(C(=O)NCC2CCCO2)N(C(=O)Cn2nnc3ccccc32)C2CCCCC2)nc2ccccc21 (configuration not stated),-5,-13,2,-4,?,-12
COc1cc(NC(=O)c2ccco2)c(C(=O)OCC(=O)c2c[nH]c3ccccc23)cc1OC,50,83*,6,43,1,7
COc1ccc(S(=O)(=O)N2CCCCC2)cc1NC(=O)c1ccc2ccccc2n1,27,-8,-5,1,-8,7
O=C(Nc1ccccc1F)C1CCN(C(=O)NC2CCCCC2)CC1,1,.,-10,0,-3,9
Cc1c(C(=O)N(Cc2ccccc2)C(C)C)cnn1-c1ccccc1,2,-8,8,-6,12,29
CCOc1ccccc1CN1CCN(C/C=C/c2ccc(OC)cc2)CC1CCO (configuration not stated),26,10,14,0,-13,11
CC1CCCN(C(=O)Cn2c3ccccc3c3nc4n(c(=O)c32)CCS4)C1 (configuration not stated),18,-19,7,-3,34,27
COc1ccc2[nH]c(O)c(N=O)c2c1,0,-5,-8,-3,1,13
NNc1nc(-c2ccccc2Cl)nc2sc3c(c12)CCCC3,-73,76*,51,29,-1,13
COc1ccc2nc(-n3c(O)c(C4=c5ccccc5=NC4=O)[nH]c3=S)sc2c1,.,111*,-4,10,-3,.
CCOC(CNc1ncnc2c1cnn2C)OCC,9,1,-17,0,?,-10
COc1ccccc1C/C(N)=N/OC(=O)c1ccc(C)c([N+](=O)[O-])c1,2,-8,4,-2,-2,31
COC(=O)c1ccc(NC(=S)N(Cc2cccnc2)Cc2ccco2)cc1,-16,-20,73*,-2,-5,3
O=C(Nc1ccccc1F)c1ccc([N+](=O)[O-])s1,29,5,65*,9,7,9
O=C(NCc1ccccc1Br)c1cccc2c1C(=O)c1ccc(N3CCOCC3)cc1S2(=O)=O,50,28,.,87*,.,22
O=c1[nH]c(CN2CCN(C/C=C/c3ccccc3)CC2)nc2cc(Cl)ccc12,29,-12,61*,-2,32,24
COc1ccc(C(=O)/C=C2\Sc3ccccc3N2C)cc1,-179,2,17,10,0,22
CCOC(=O)c1c(NC(=O)Cn2cnc([N+](=O)[O-])n2)sc(C)c1C,3,-6,72*,-8,13,25
O=C(Cn1cnc([N+](=O)[O-])n1)NCc1ccccc1,9,3,79*,4,21,20
O=C1/C(=N\S(=O)(=O)c2cccs2)C([n+]2cccc(Cc3ccccc3)c2)=C([O-])c2ccccc21,25,54,12,101*,9,18
CSc1cccc(NC(=O)/C=C/c2ccccc2)c1,-87,25,1,2,22,45
Cc1ccc(-c2nc3ccccc3s2)cc1NC(=S)NC(=O)/C=C/c1ccco1,14,-7,-13,8,36,26
CCOC(=O)c1ccc(NC(=S)N2CCC(C(N)=O)CC2)cc1,1,-2,-25,2,-9,10
Cc1ccc(S(=O)(=O)N(CC(=O)Nc2cccc(N(C)S(C)(=O)=O)c2)c2ccc(Cl)c(Cl)c2)cc1,41,.,70*,.,14,12
O=C(CC12CC3CC(CC(C3)C1)C2)N/N=C/c1ccc([N+](=O)[O-])o1,20,34,55*,4,0,16
COc1ccc(-c2sc(Nc3ccccc3)n[n+]2-c2ccc(F)cc2)cc1Br,18,4,-2,-2,-15,25
O=C(N/N=C/c1cccc(F)c1)c1c(O)c2ccccc2[nH]c1=O,.,35,3,101*,23,.
COc1ccc(Cn2c(O)c(C=Nc3ccccc3C(=O)O)c3ccccc3c2=O)cc1,9,21,40,-1,13,4
O=C(Nc1ccc(-c2csc(Nc3ccc(Cl)cc3)n2)cc1)c1cccc(C(F)(F)F)c1,39,-14,68*,12,2,25

# Source: PubChem BioAssay (several laboratories)
